Experimental findings from ChEMBL document CHEMBL3414540, “Synthesis, crystal structure and effect of indeno[1,2-b]indole derivatives on prostate cancer in vitro. Potential effect against MMP-9” (Eur J Med Chem, 2015) are described below.

Test [1] can be described thus: (§1) Cytotoxicity against human PC3 cells after 72 hrs by XTT assay. Type of test: functional, cell-based. As to conditions: PC-3, 72 h. In short, it runs like this: (§2)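 Compounds in DMSO (5-100 µg/ml, final DMSO <0.2%) were added for 72 h. XTT was then added (4 h, 37°C) and formazan read at 492 nm. IC50 is the 50% viability drop versus vehicle. Three experiments, five wells each, mean ± SEM.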
For orientation: Tetrazolium dyes change colour on reduction, which living cells bring about.

The test system of test [2] is PC-3. The test is described as §1. It is filed as functional, cell-based. In short, it runs like this:
as §2

Test [3] relates to LNCaP. The test is described as follows: Cytotoxicity against human LNCAP cells after 72 hrs by XTT assay. Type of test: functional, cell-based. In short, it runs like this: as §2
Test [4] in a line: (§3) Cytotoxicity against rat MAT-LyLu cells after 72 hrs by XTT assay. It is filed as functional, cell-based. Conditions: MAT-Ly-Lu. In short, it runs like this:
as §2

For the next test, the system named is MAT-Ly-Lu. Described as §3. Type of test: functional, cell-based. In short, it runs like this:
as §2

Test [5] concerns PC-3. The test is described as follows: Inhibition of EGF-induced cell migration of human PC3 cells at cytotoxic IC50 level incubated for 24 hrs in presence of EGF by light microscopy based wound healing assay. Type of test: functional. The procedure, abridged:
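PC-3 cells (8×10^4 per well) were grown to confluence (48 h, 37°C) and the monolayer scratched with a pipette tip. After a PBS wash, compound in fresh medium was added with […] (1 pg/ml) for 24 h. Wound area was imaged at 0 and 24 h and expressed as % closure of the original wound. Three independent experiments, mean ± SEM.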

Test [6] deals with LNCaP. Put plainly: Inhibition of cell invasion of human LNCAP cells pre-treated at cytotoxic IC50 level followed by further 18 hrs incubation by matrigel coated Boyden chamber assay. It is filed as functional, cell-based. In short, it runs like this: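 LNCaP cells (1×10^5 cells/ml) were pretreated for 24 h, then seeded in serum-free medium onto a Matrigel-coated […] membrane over medium with 20% FBS (18 h, 37°C). Invaded cells were stained with calcein (4 µg/ml in HBSS, 1 h) and fluorescence read at 485/530 nm. Inhibition is relative to vehicle. Three independent experiments, mean ± SEM.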

In test [7] the target is Matrix metalloproteinase-9 (Homo sapiens) (UniProt P14780). The test is described as follows: Inhibition of MMP9 in human PC3 cells assessed as reduction in MMP-mediated gelatinolytic activity at cytotoxic IC50 level incubated for 24 hrs by zymography. It is filed as cell-based. As to conditions: PC-3. The procedure, abridged: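 PC-3 cells at 80% confluence were washed with PBS and treated in serum-free medium (24 h, 37°C). Conditioned medium was mixed 0.75:0.25 with sample buffer lacking mercaptoethanol and run on 10% SDS gels copolymerized with gelatin (1 mg/mL). MMP-9 lysis zones were quantified as % activity relative to vehicle. Three experiments, mean ± SEM.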

Test [8] can be described thus: Inhibition of clonogenic potential of human PC3 cells grown on semi-soft agar medium assessed as colony formation at cytotoxic IC50 level incubated for 2 weeks post dose by crystal violet staining based light microscopy relative to control. It is filed as functional, PC-3. The arrangement: scale not given: the % may be the effect or the level left. In short, it runs like this: (§4)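 Cells (1×10^5) in RPMI with 20% FBS and 0.3% Noble agar were layered over a 0.6% agar/RPMI base, held 15 min at room temperature, then incubated 24 h at 37°C. Compound in 1 mL medium was added the next day. After 2 weeks, cells were stained with 0.01% crystal violet (18 h, 37°C). Colony number and relative size were scored by light microscopy against vehicle. Three independent experiments, mean ± SEM.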

In test [9] the test system is LNCaP. The test is described as follows: Inhibition of clonogenic potential of human LNCAP cells grown on semi-soft agar medium assessed as colony formation at cytotoxic IC50 level incubated for 2 weeks post dose by crystal violet staining based light microscopy relative to control. It is filed as functional. The arrangement: scale not given: the % may be the effect or the level left. The procedure, abridged: as §4

Test [10] can be described thus: Inhibition of clonogenic potential of rat MAT-LyLu cells grown on semi-soft agar medium assessed as colony formation at cytotoxic IC50 level incubated for 2 weeks post dose by crystal violet staining based light microscopy relative to control. The arrangement: scale not given: the % may be the effect or the level left. Type of test: functional, MAT-Ly-Lu. In short, it runs like this:
as §4

The nature of test [11]: Inhibition of clonogenic potential of human PC3 cells grown on semi-soft agar medium assessed as relative colony size ratio at cytotoxic IC50 level incubated for 2 weeks post dose by crystal violet staining based light microscopy (reference value: 1 +/- 0.3). Type of test: functional, PC-3. In short, it runs like this:
as §4

Test [12] deals with LNCaP. The test is described as follows: Inhibition of clonogenic potential of human LNCAP cells grown on semi-soft agar medium assessed as relative colony size ratio at cytotoxic IC50 level incubated for 2 weeks post dose by crystal violet staining based light microscopy (reference value: 1 +/- 0.3). It is filed as functional. The procedure, abridged: as §4
The nature of test [13]: Inhibition of clonogenic potential of rat MAT-LyLu cells grown on semi-soft agar medium assessed as relative colony size ratio at cytotoxic IC50 level incubated for 2 weeks post dose by crystal violet staining based light microscopy (reference value: 1 +/- 0.05). Type of test: functional, MAT-Ly-Lu. The procedure, abridged: as §4

Values after ≈ are worked out from the molar mass of the structure shown. Active and inactive are the calls of the source. The rule behind the calls is not given here.

In general, IC50 refers to the point on the concentration scale where inhibition reaches its midpoint.

Chain of Matrix metalloproteinase-9 (Homo sapiens) (P14780 whole entry): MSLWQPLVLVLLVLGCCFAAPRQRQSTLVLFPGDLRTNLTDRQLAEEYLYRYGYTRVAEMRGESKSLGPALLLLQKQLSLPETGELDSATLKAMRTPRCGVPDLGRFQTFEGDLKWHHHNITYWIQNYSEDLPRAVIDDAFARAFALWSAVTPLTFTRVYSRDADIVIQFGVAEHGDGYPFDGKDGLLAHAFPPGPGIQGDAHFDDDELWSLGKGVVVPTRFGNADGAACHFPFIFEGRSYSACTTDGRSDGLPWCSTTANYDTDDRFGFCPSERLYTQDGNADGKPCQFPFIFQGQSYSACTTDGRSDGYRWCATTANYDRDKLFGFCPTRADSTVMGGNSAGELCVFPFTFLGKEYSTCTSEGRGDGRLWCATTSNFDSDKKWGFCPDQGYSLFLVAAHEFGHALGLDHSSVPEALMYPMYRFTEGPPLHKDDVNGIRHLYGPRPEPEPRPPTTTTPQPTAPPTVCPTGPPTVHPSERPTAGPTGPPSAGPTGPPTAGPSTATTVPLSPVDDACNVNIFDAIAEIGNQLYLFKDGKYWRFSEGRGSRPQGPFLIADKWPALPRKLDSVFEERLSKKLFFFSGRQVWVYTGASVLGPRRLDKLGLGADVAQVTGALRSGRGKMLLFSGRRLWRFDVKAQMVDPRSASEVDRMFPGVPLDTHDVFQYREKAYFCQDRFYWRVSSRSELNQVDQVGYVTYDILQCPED

Take `O=C1CCCC2=C1[C@]1(O)C(=O)c3ccccc3[C@]1(O)N2c1ccc(Cl)cc1` (racemic): the results for the half-maximal inhibitory concentration (IC50) (in test [1]; with LNCaP [3]; in [4]) were 67.9 µg/mL (≈ 178 µM), 79.2 µg/mL (≈ 207 µM) and over 100 µg/mL, respectively. Moreover, the inhibition result with PC-3 [2], in the test on LNCaP [3] and in the test with MAT-Ly-Lu was “Dose-dependent effect” in each case.
In the case of `CC1(C)CC(=O)C2=C(C1)N(c1ccc(Cl)cc1)[C@@]1(O)c3ccccc3C(=O)[C@@]21O` (racemic), the IC50 in test [1] is 76.6 µg/mL (≈ 187 µM); in the test on LNCaP [3] it was 66.2 µg/mL (≈ 162 µM); in test [4], over 100 µg/mL. Besides, the inhibition result with PC-3 [2], in the test with LNCaP [3] and in the test with MAT-Ly-Lu was “Dose-dependent effect” in each case.
For `O=C1CCCC2=C1[C@]1(O)C(=O)c3ccccc3[C@]1(O)N2c1ccc(Cl)c(Cl)c1` (racemic), the values for the IC50 (in test [1]; with LNCaP [3]; in test [4]) were 47.8 µg/mL (≈ 115 µM), 53.9 µg/mL (≈ 130 µM) and 75.2 µg/mL (≈ 181 µM), respectively. Further, the inhibition result in the test on PC-3 [2], with LNCaP [3] and with MAT-Ly-Lu was “Dose-dependent effect” throughout.
In the case of `CC1(C)CC(=O)C2=C(C1)N(c1ccc(Cl)c(Cl)c1)[C@@]1(O)c3ccccc3C(=O)[C@@]21O` (racemic), the IC50 was 10.7 µg/mL (≈ 24.1 µM) in test [1], 9.57 µg/mL (≈ 21.5 µM) in the test on LNCaP [3] and 5.96 µg/mL (≈ 13.4 µM) in test [4]. For the same molecule, the inhibition result in the test with PC-3 [2], in the test on LNCaP [3] and in the test with MAT-Ly-Lu was “Dose-dependent effect” in each case. In addition, the inhibition result (in the test with PC-3 [5]; in the test on LNCaP [6]; in test [7]) was “Active” throughout. For the same molecule, the Activity in test [8] was determined as 0%; in the test on LNCaP [9], 0%; in test [10], 6.35%. The Ratio came out at 0 in test [11], 0 in the test with LNCaP [12] and 0.16 in [13].
Regarding `COc1ccc(N2C3=C(C(=O)CC(C)(C)C3)[C@]3(O)C(=O)c4ccccc4[C@]23O)cc1OC` (racemic), the IC50 (in test [1]; with LNCaP [3]; in test [4]) was over 100 µg/mL throughout.
As to `COc1ccc(OC)c(N2C3=C(C(=O)CC(C)(C)C3)[C@]3(O)C(=O)c4ccccc4[C@]23O)c1` (racemic), the half-inhibitory concentration (IC50) (in [1]; in the test on LNCaP [3]; in test [4]) was over 100 µg/mL in each case.
On to `COc1cc(N2C3=C(C(=O)CC(C)(C)C3)[C@]3(O)C(=O)c4ccccc4[C@]23O)cc(OC)c1OC` (racemic), for which the IC50 (in test [1]; with LNCaP [3]; in test [4]) was over 100 µg/mL each time.
With `Cc1ccccc1N1C2=C(C(=O)CC(C)(C)C2)[C@]2(O)C(=O)c3ccccc3[C@]12O` (racemic), the IC50 (in test [1]; in the test on LNCaP [3]; in test [4]) was over 100 µg/mL each time.
As for `Cc1cccc(N2C3=C(C(=O)CC(C)(C)C3)[C@]3(O)C(=O)c4ccccc4[C@]23O)c1` (racemic), the half-inhibitory concentration (IC50) (in test [1]; in the test with LNCaP [3]; in test [4]) was over 100 µg/mL in each case.
As for `Cc1ccc(N2C3=C(C(=O)CC(C)(C)C3)[C@]3(O)C(=O)c4ccccc4[C@]23O)cc1` (racemic), the half-maximal inhibitory concentration (IC50) (in [1]; in the test on LNCaP [3]; in [4]) was over 100 µg/mL in each case.
As for `Cc1ccc(N2C3=C(C(=O)CC(C)(C)C3)[C@]3(O)C(=O)c4ccccc4[C@]23O)c(C)c1` (racemic), the IC50 (in test [1]; with LNCaP [3]; in [4]) was over 100 µg/mL each time.
Regarding `Cc1ccc(C)c(N2C3=C(C(=O)CC(C)(C)C3)[C@]3(O)C(=O)c4ccccc4[C@]23O)c1` (racemic), the half-inhibitory concentration (IC50) (in [1]; in the test with LNCaP [3]; in [4]) was over 100 µg/mL throughout.
For the molecule `Cc1ccc(N2C3=C(C(=O)CC(C)(C)C3)[C@]3(O)C(=O)c4ccccc4[C@]23O)cc1C` (racemic), the 50% inhibitory concentration (IC50) (in test [1]; in the test on LNCaP [3]; in [4]) was over 100 µg/mL each time.
As for `Cc1cc(C)cc(N2C3=C(C(=O)CC(C)(C)C3)[C@]3(O)C(=O)c4ccccc4[C@]23O)c1` (racemic), the concentration for half-maximal inhibition (IC50) (in test [1]; in the test on LNCaP [3]; in test [4]) was over 100 µg/mL each time.
In the case of `CC1(C)CC(=O)C2=C(C1)N(c1ccc(Br)cc1)[C@@]1(O)c3ccccc3C(=O)[C@@]21O` (racemic), the IC50 (in test [1]; in the test with LNCaP [3]; in [4]) was over 100 µg/mL each time.
As for `Cc1cc(N)c2ccccc2[n+]1CCCCCCCCCC[n+]1c(C)cc(N)c2ccccc21` [DEQUALINIUM], the IC50 in test [1] amounted to 24.6 µg/mL; in the test with LNCaP [3] it was 4.94 µg/mL; in test [4] it was 10.3 µg/mL. Further, the inhibition entry in the test with PC-3 [2], in the test with LNCaP [3] and in the test on MAT-Ly-Lu was “Dose-dependent effect” throughout.
